≈ marks a conversion by molar mass, not a printed value.
How the values were obtained:
[1] = target: DNA gyrase (Staphylococcus aureus) (UniProt P0A0K8+P20831); test: Inhibition of Staphylococcus aureus DNA Gyrase assessed as reduction in supercoiling pBR322 DNA by measuring induction of single strand breaks by ethidium bromide staining based agarose gel electrophoresis; type: protein-complex assay; details: dose 1-100 µM
In short: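 Gyrase-mediated cleavage of negatively supercoiled pBR322 ran for 30 min at 37 °C with compound at 0.5–200 μM. Single- and double-strand break products were quantified from gel lane fluorescence, corrected for differential emission of supercoiled versus linear DNA.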

Cytochrome P450 2C9 = Cytochrome P450 2C9 (Homo sapiens, UniProt P11712); test: Inhibition of CYP2C9 (unknown origin); type: ADME
hERG (KCNH2) = hERG (KCNH2) (Homo sapiens, UniProt Q12809); test: Inhibition of recombinant human ERG expressed in CHO-K1 cells at 100 uM at -80 mV holding potential tail current by automated Qpatch clamp assay relative to control; type: ADME, cell-based; details: CHO-K1 cells expressing recombinant human ERG
Sequence of hERG (KCNH2) (Q12809 whole entry): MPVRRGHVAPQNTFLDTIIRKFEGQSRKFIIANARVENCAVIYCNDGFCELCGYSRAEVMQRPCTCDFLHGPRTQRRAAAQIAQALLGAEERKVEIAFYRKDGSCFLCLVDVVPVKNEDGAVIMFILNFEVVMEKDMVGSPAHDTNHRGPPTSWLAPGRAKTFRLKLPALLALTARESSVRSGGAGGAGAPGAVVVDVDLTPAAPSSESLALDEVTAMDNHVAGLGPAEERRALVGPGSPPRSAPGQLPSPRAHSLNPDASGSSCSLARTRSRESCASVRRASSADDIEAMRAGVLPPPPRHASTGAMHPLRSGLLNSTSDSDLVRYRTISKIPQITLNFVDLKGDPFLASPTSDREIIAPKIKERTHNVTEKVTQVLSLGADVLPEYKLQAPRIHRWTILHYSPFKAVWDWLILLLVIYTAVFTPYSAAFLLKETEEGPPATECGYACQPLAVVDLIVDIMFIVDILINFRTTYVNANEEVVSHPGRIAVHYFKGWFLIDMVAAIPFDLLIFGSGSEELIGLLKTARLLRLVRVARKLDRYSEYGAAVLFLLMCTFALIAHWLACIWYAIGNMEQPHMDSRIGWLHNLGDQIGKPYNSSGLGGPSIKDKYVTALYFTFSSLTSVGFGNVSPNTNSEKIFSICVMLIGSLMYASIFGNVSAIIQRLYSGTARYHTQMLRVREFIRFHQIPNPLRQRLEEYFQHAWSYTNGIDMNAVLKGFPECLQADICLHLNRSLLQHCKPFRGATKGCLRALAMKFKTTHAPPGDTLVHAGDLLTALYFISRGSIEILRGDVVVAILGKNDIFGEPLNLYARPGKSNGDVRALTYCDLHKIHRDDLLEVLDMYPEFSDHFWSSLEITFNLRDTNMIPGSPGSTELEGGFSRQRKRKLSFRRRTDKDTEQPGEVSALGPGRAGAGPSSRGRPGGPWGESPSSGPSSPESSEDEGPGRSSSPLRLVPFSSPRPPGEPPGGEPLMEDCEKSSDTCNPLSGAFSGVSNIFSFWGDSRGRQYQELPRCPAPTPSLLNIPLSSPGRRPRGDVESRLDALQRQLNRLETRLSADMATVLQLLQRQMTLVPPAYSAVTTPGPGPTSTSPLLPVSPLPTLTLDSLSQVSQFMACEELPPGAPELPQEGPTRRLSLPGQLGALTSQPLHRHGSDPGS

THP-1 = test: Cytotoxicity against human THP-1 cells; type: cell-based
In short: (§1)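 THP-1, HepG2 and HeLa cells were exposed to compound from 128 to 0.0625 μg/mL. IC50 was obtained by nonlinear regression of the inhibition curves.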

DNA gyrase [2] = target: DNA gyrase (Staphylococcus aureus, UniProt P0A0K8+P20831); test: Inhibition of Staphylococcus aureus Gyrase supercoiling activity assessed as reduction in supercoiling pBR322 DNA by measuring relaxation by bromophenol blue staining based TAE gel method; type: protein-complex assay
HepG2 = test: Cytotoxicity against human HepG2 cells; type: cell-based; in short: as §1
[3] = Half life in ICR (CD-1) mouse at 10 mg/kg, iv measured up to 1440 mins by LC-MS/MS analysis; type: ADME, organism-based; details: in vivo
In short: (§2)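 Male ICR (CD-1) mice, 22 ± 2 g, given the free base in DMSO/Solutol HS-15/0.9% NaCl (5/5/90, v/v/v), IV at 10 mg/kg or PO at 50 mg/kg; 24 mice per route, three per timepoint. Plasma was taken by cardiac puncture at 3–1440 min (IV) or 10–1440 min (PO), measured by LC-MS/MS, and parameters were derived by noncompartmental analysis.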

CYP2C8 = CYP2C8 (Homo sapiens, UniProt P10632); test: Inhibition of CYP2C8 (unknown origin) at 10 uM relative to control; type: ADME
Sequence of CYP2C8 (P10632 whole entry): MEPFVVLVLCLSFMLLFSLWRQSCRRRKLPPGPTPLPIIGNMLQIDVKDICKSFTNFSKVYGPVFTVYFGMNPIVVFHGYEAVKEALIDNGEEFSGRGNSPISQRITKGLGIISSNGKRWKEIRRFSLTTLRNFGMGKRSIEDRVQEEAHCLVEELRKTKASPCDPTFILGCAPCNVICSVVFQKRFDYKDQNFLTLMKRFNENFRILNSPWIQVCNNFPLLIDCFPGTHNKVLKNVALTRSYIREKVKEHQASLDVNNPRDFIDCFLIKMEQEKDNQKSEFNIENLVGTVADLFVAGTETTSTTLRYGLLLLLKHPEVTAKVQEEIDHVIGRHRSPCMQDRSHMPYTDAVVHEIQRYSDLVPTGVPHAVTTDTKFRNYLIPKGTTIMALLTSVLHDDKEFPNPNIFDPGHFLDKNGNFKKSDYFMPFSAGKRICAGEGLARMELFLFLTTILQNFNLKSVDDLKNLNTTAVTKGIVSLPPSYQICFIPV

Nav1.5 = Nav1.5 (Homo sapiens, UniProt Q14524); test: Inhibition of recombinant human Nav1.5 expressed in human HEK293 cells at 100 uM measured at peak current by automated Qpatch clamp assay relative to control; type: ADME, cell-based; details: HEK293 cells expressing recombinant human Nav1.5
Enterobacter cloacae = test: Antibacterial activity against Enterobacter cloacae isolates by CLSI method; type: functional
[4] = AUClast in ICR (CD-1) mouse at 50 mg/kg, po measured up to 1440 mins by LC-MS/MS analysis; type: ADME, organism-based; design: route oral, dose 50 mg/kg, time <=1440; details: in vivo; in short: as §2
Cytochrome P450 2D6 = Cytochrome P450 2D6 (Homo sapiens, UniProt P10635); test: Inhibition of CYP2D6 (unknown origin); type: ADME
[5] = target: Acetylcholinesterase (Homo sapiens) (UniProt P22303); test: Inhibition of human recombinant acetylcholinesterase receptor expressed in HEK293 cells at 100 uM by spectrophotometry; type: cell-based
Sequence of Acetylcholinesterase (Homo sapiens) (P22303 whole entry): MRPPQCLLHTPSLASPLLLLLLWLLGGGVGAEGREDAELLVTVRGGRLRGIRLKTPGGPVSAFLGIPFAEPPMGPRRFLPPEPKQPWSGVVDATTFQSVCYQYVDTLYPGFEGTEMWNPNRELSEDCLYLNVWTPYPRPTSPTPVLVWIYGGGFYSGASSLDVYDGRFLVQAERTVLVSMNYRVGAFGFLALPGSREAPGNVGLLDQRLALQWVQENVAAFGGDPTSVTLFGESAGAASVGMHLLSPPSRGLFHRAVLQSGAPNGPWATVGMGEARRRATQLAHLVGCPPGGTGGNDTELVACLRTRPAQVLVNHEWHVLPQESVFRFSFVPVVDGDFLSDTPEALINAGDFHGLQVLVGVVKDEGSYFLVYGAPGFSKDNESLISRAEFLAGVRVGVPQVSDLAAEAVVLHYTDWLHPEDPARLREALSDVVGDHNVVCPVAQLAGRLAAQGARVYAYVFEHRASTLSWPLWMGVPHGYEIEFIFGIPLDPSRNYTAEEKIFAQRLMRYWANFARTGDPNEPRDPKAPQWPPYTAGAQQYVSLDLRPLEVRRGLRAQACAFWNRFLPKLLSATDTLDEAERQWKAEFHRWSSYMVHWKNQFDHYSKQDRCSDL

Cytochrome P450 2C8 = Cytochrome P450 2C8 (Homo sapiens, UniProt P10632); test: Inhibition of CYP2C8 (unknown origin); type: ADME
Sequence of Cytochrome P450 2C8 (P10632 whole entry): as the sequence (P10632 whole entry) above

[6] = target: 5-hydroxytryptamine receptor 2B (Homo sapiens) (UniProt P41595); test: Displacement of [3H]Lysergic acid diethylamide from human recombinant 5HT2B receptor expressed in CHO-K1 cells at 100 uM by radioligand binding assay; type: cell-based
CYP2C19 = CYP2C19 (Homo sapiens, UniProt P33261); test: Inhibition of CYP2C19 (unknown origin) at 10 uM relative to control; type: ADME
Sequence of CYP2C19 (P33261 whole entry): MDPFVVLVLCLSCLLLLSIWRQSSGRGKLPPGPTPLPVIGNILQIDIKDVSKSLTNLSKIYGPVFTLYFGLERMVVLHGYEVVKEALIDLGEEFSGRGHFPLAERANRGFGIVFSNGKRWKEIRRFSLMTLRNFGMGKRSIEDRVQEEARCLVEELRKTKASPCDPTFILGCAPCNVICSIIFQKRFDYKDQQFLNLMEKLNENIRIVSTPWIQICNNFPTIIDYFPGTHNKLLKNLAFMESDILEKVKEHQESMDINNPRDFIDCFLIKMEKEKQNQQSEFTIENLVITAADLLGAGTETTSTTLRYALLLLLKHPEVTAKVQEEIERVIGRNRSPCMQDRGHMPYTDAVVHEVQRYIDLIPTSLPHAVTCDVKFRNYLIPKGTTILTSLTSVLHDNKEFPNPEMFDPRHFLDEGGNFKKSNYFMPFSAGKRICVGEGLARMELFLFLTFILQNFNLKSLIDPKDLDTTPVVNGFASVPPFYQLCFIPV

Klebsiella pneumoniae = test: Antibacterial activity against Klebsiella pneumoniae isolates by CLSI method; type: functional
[7] = Permeability of the compound from apical to basolateral side in human Caco-2 cells; type: ADME, cell-based; details: read-out: permeability
[8] = Permeability of the compound from basolateral to apical side in human Caco-2 cells; type: ADME, cell-based; details: read-out: permeability
In short: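 Run at RTI International. Covers plasma protein binding (mouse, human; percent free), CACO-2 permeability and efflux, and microsomal stability (mouse and human microsomes) giving half-life.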

Staphylococcus aureus [9] = test: Antibacterial activity against Staphylococcus aureus 3527 by CLSI method; type: functional
Cav1.2 = Cav1.2 (Homo sapiens, UniProt Q13936); test: Inhibition of recombinant human Cav1.2 expressed in human HEK293 cells at 100 uM measured at peak current by automated Qpatch clamp assay relative to control; type: ADME, cell-based; details: HEK293 cells expressing recombinant human Cav1.2
Sequence of Cav1.2 (Q13936 whole entry): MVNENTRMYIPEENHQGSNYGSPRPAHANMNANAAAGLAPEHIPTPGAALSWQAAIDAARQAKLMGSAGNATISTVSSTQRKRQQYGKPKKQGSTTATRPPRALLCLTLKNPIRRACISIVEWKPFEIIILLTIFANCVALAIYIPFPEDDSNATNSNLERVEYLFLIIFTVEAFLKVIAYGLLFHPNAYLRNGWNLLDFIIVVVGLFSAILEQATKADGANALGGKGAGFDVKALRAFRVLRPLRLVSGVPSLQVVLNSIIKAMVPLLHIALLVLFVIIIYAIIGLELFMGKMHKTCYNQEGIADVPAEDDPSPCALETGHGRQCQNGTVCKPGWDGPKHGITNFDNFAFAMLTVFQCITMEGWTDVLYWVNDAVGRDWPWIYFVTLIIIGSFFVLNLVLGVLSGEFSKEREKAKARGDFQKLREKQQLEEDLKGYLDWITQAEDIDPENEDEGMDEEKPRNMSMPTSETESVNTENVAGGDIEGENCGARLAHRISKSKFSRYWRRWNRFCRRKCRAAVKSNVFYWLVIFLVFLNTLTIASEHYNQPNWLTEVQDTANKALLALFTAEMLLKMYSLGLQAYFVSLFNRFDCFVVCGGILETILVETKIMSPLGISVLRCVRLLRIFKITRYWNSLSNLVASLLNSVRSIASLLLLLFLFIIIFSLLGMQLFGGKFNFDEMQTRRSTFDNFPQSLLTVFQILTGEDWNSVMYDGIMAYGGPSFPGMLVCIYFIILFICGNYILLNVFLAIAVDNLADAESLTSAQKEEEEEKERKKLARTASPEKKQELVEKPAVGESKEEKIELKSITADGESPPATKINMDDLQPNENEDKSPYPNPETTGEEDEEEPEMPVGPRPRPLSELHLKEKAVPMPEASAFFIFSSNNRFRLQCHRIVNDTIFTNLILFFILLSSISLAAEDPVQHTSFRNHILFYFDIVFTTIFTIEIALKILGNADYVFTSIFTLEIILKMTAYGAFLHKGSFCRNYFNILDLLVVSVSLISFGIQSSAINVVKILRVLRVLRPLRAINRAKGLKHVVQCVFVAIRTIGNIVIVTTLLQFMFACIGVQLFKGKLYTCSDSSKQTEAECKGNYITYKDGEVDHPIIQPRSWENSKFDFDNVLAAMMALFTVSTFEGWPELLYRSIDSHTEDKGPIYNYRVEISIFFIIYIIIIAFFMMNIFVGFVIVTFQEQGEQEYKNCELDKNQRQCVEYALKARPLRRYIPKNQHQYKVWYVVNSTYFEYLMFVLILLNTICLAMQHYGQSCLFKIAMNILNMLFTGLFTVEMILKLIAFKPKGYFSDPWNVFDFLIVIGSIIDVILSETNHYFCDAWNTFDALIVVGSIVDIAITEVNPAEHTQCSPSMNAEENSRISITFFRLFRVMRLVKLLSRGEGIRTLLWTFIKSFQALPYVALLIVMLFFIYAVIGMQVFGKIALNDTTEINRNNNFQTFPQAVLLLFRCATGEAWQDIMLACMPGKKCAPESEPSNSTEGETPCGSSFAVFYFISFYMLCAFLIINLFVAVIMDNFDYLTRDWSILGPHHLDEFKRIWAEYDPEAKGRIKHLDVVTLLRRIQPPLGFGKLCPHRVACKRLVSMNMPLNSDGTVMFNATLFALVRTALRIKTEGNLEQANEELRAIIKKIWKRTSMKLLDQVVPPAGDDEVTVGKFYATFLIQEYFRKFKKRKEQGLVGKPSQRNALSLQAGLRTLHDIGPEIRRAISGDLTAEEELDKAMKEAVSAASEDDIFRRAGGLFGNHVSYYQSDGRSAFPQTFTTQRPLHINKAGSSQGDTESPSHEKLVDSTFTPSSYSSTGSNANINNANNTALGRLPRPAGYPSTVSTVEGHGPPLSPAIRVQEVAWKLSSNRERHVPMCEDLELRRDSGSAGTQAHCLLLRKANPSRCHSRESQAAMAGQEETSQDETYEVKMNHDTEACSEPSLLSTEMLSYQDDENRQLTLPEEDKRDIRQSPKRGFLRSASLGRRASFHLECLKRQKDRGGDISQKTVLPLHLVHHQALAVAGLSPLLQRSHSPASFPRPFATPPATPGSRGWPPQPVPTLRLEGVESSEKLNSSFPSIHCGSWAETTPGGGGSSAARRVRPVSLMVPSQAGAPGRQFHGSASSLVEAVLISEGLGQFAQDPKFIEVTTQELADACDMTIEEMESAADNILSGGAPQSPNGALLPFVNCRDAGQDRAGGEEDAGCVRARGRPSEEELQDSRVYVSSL

[10] = Growth inhibition of human K/VP.5 cells incubated for 48 hrs by NBTI cell counting analysis; type: functional; details: K562, 48 h
Staphylococcus aureus [11] = test: Antibacterial activity against methicillin-resistant Staphylococcus aureus ATCC 33591 infected in iv dosed CD1 mouse model of septicemia assessed as mouse survival at 25 to 50 mg/kg, iv administered 0.5 to 3.5 hrs post injection measured for 7 days relative to control; type: functional; details: dose 25-50 mg/kg; time 7 day
Escherichia coli = test: Antibacterial activity against Escherichia coli isolates by CLSI method; type: functional
[12] = AUClast in ICR (CD-1) mouse at 10 mg/kg, iv measured up to 1440 mins by LC-MS/MS analysis; type: ADME, organism-based; design: route intravenous, dose 10 mg/kg, time <=1440; details: in vivo; in short: as §2
Cytochrome P450 1A2 = Cytochrome P450 1A2 (Homo sapiens, UniProt P05177); test: Inhibition of CYP1A2 (unknown origin); type: ADME
DNA gyrase [13] = target: DNA gyrase (Staphylococcus aureus, UniProt P0A0K8+P20831, D83N); test: Inhibition of Staphylococcus aureus DNA Gyrase D83N mutant assessed as reduction in supercoiling pBR322 DNA by measuring relaxation by bromophenol blue staining based TAE gel method
Streptococcus pyogenes = test: Antibacterial activity against Streptococcus pyogenes isolates by CLSI method; type: functional
CYP2D6 = CYP2D6 (Homo sapiens, UniProt P10635); test: Inhibition of CYP2D6 (unknown origin) at 10 uM relative to control; type: ADME
[14] = Kinetic solubility of the compound at pH 7.4 buffer; type: physicochemical; details: read-out: Kinetic_solubility
In short: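 Kinetic aqueous solubility was measured in buffer at pH 7.4.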

COc1ccc2ncc(F)c(C[C@H](O)[C@H]3OC[C@H](NCc4cc5c(nn4)OCCS5)CO3)c2n1
Activity [1]: Dose-Dependent Effect
IC50 (Cytochrome P450 2C9): > 10 µM
inhibition at 100 µM (hERG (KCNH2)): < 25%
IC50 (THP-1): > 125 µM
IC50 (DNA gyrase [2]): 0.22 µM
IC50 (HepG2): > 125 µM
half-life [3]: 38 min
inhibition at 10 µM (CYP2C8): > 50%
inhibition at 100 µM (Nav1.5): < 25%
MIC50 (Enterobacter cloacae): > 64 µg/mL
AUC(0-t) at 24 h [4]: 5910 ng·h/mL
IC50 (Cytochrome P450 2D6): > 10 µM
inhibition [5]: > 45%
IC50 (Cytochrome P450 2C8): > 10 µM
inhibition [6]: > 45%
inhibition at 10 µM (CYP2C19): > 50%
MIC50 (Klebsiella pneumoniae): > 64 µg/mL
Papp A→B [7]: 5.68 ×10⁻⁶ cm/s
Papp B→A [8]: 81.2 ×10⁻⁶ cm/s
MIC (Staphylococcus aureus [9]): 0.25 µg/mL (≈ 0.511 µM)
inhibition at 100 µM (Cav1.2): < 25%
IC50 [10]: 202 µM
Survival (Staphylococcus aureus [11]): 100%
MIC50 (Escherichia coli): > 64 µg/mL
AUC(0-t) at 24 h [12]: 2400 ng·h/mL
IC50 (Cytochrome P450 1A2): > 10 µM
IC50 (DNA gyrase [13]): 15 µM
MIC50 (Streptococcus pyogenes): 0.5 µg/mL (≈ 1.02 µM)
inhibition at 10 µM (CYP2D6): > 50%
solubility kinetic [14]: 61.4 µM (≈ 30.1 µg/mL)

— ChEMBL document CHEMBL4837261, “Optimization of TopoIV Potency, ADMET Properties, and hERG Inhibition of 5-Amino-1,3-dioxane-Linked Novel Bacterial Topoisomerase Inhibitors: Identification of a Lead with In Vivo Efficacy against MRSA” (J Med Chem, 2021)
